pKi: −log10 of the molar value.
Assay: Inhibition of Zymomonas mobilis tRNA-guanine transglycosylase expressed in Escherichia coli cells BL21-CodonPlus (DE3)-RIPL in presence of and tRNATyr [-3H]-guanine incubated for 60 mins by liquid scintillation counting based radioactive assay
Outline: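 Z. mobilis TGT (Strep-tag II removed by thrombin) at 9–150 nM, chosen by expected affinity; tRNA^Tyr held at 1.5 µM with saturating [8-³H]-guanine at 10 µM in 100 mM HEPES pH 7.3, 20 mM MgCl₂, 0.037% (v/v) Tween 20. Four 15 µL aliquots taken at 60 min intervals; guanine incorporation into tRNA read by liquid scintillation counting; Ki from reduction of incorporation rate.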

Row | SMILES | pKi
1 | CNc1nc2ccc(C(=O)NN)cc2[nH]1 | 3.55
2 | CNC(=O)c1ccc2nc(NC)[nH]c2c1 | 3.57
3 | CNc1nc2cc3c(=O)[nH]cnc3cc2[nH]1 | 5.15
4 | CNC(=O)c1ccc2nc(NCCN3CCOCC3)[nH]c2c1 | 3.58
5 | CC#CC1NC(N)=Nc2cc3nc(NC)[nH]c3cc21 (racemic) | 4.32
6 | NC(=O)c1ccc2nc(NCCN3CCOCC3)[nH]c2c1 | 3.26
7 | CNc1nc2cc3c(cc2[nH]1)CNC(N)=N3 | 4.77
8 | CNc1nc2ccc(C(N)=O)cc2[nH]1 | 3.52
9 | N=C(N)Nc1ccc2[nH]c(NCCN3CCOCC3)nc2c1 | 4.24
10 | NNC(=O)c1ccc2nc(NCCN3CCOCC3)[nH]c2c1 | 3.55
11 | CNc1nc2cc3c(=O)[nH]c(N)nc3cc2[nH]1 | 7.24
12 | Nc1nc2cc3[nH]c(NCCN4CCOCC4)nc3cc2c(=O)[nH]1 | 8.22
13 | CNc1nc2cc(NC(=N)N)ccc2[nH]1 | 4.72
